From ChEMBL document CHEMBL1137090, “Heterocyclic bis-cations as starting hits for design of inhibitors of the bifunctional enzyme histidine-containing protein kinase/phosphatase from Bacillus subtilis” (J Med Chem, 2004)

Key:
[1] = target: T1, HPr kinase/phosphorylase (Bacillus subtilis (strain 168)) (UniProt O34483); assay: Percent inhibition of Histidine containing protein K in kinase assay with histidine containing protein at 10 uM
T1 sequence (whole entry): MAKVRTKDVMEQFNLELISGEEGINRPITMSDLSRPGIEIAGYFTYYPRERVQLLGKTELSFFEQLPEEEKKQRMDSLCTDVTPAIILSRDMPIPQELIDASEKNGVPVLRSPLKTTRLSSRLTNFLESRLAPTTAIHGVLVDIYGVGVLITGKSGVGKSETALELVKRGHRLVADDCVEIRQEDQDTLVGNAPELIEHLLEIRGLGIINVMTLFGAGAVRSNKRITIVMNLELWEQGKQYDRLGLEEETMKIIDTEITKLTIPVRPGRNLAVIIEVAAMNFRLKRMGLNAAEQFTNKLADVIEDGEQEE
Outline: (§1)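 Single-point kinase test at 10 and 100 µM final compound. HPr(His)6 (10 µM) is phosphorylated by 100 nM B. subtilis HPrK/P(Trx-His6-S-tag) with 0.5 mM [γ-32P]ATP, 5 mM MgCl2, 2 mM FBP, 0.1% BSA, 50 mM Tris pH 8; 37 °C, 10 min. 32P incorporation measured on P81 paper by scintillation.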

[2] = target: T1, HPr kinase/phosphorylase (Bacillus subtilis (strain 168)); assay: Percent inhibition of Histidine containing protein K in kinase assay with histidine containing protein at 100 uM; outline: as §1
[3] = target: T1, HPr kinase/phosphorylase (Bacillus subtilis (strain 168)); assay: Percent inhibition of Histidine containing protein K/P in kinase assay; parameters: concentration or dose not given beside the values; settings: concentration not given here
HPr kinase/phosphorylase [4] = target: T2, HPr kinase/phosphorylase (Bacillus subtilis (strain 168), UniProt O34483); assay: Inhibition of histidine containing protein in kinase assay
T2 sequence (O34483 whole entry): T1 sequence (whole entry)
Outline: (§2)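 B. subtilis HPrK/P(Trx-His6-S-tag) kinase, 100 nM, added last to start the reaction with 10 µM HPr(His)6 or Crh(His)6, 0.5 mM [γ-32P]ATP, 5 mM MgCl2, 2 mM FBP, 0.1% BSA, 50 mM Tris pH 8, 10% DMSO; 37 °C, 10 min. Read-out is P81 paper capture, H3PO4 washes and scintillation counting. Thirteen serial inhibitor concentrations, typically in triplicate; EC50 and Hill coefficient from nonlinear regression.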

[5] = Hill slope for the compound was measured for inhibition of histidine containing protein kinase assay; outline: as §2
[6] = target: HPr kinase/phosphorylase (Bacillus subtilis) (UniProt O34483); assay: Effective concentration for inhibition of HPr kinase/phosphorylase in kinase assay
[7] = Hill slope for the compound was measured for inhibition of Crh kinase assay
[8] = target: T1, HPr kinase/phosphorylase (Bacillus subtilis (strain 168)); assay: Percent inhibition of Histidine containing protein K in kinase assay at 10 uM; outline: as §1
[9] = target: T1, HPr kinase/phosphorylase (Bacillus subtilis (strain 168)); assay: Percent inhibition of Histidine containing protein K in kinase assay at 100 uM; outline: as §1
HPr kinase/phosphorylase [10] = target: T2, HPr kinase/phosphorylase; assay: Inhibition of histidine containing protein in kinase assay with ADP
Outline: (§3)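 Kinase reaction, 37 °C 10 min: 100 nM HPrK/P(Trx-His6-S-tag), 10 µM HPr(His)6 or Crh(His)6, 0.5 mM [γ-32P]ATP, 2 mM FBP, 0.1% BSA, pH 8 Tris. ADP given alone or combined with inhibitor at a fixed concentration ratio; ≥13 conditions in triplicate. Phosphate retained on P81 paper is counted. EC50 and Hill coefficient fitted by nonlinear regression.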

HPr kinase/phosphorylase [11] = target: T2, HPr kinase/phosphorylase; assay: Inhibition of histidine containing protein in phosphatase assay
Outline: (§4)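 Substrates HPr(His)6 or Crh(His)6 (8 µM final) are first fully phosphorylated by HPrK/P with [γ-32P]ATP and FBP, pH 8, 37 °C. Inhibitor, 13 serial concentrations premixed with inorganic phosphate (K2HPO4/KH2PO4, pH 8.0, 1 mM final), then added and incubated 2 h at 37 °C. Precipitating top concentrations excluded. Read-out by P81/scintillation; mean of n = 3; EC50 and Hill coefficient by nonlinear regression.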

[12] = Hill slope for the compound was measured for inhibition of Crh phosphatase assay
[13] = Combined index for the compound to that of ADP in kinase assay against histidine containing protein
Outline: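 B. subtilis HPrK/P(Trx-His6-S-tag), 100 nM, phosphorylating 10 µM HPr(His)6 or Crh(His)6; [γ-32P]ATP 0.5 mM, 50 mM Tris pH 8, 5 mM MgCl2, 2 mM FBP, 0.1% BSA, 37 °C, 10 min. Inhibitor and ADP co-varied at a constant ratio set by their separate EC50s; ≥13 conditions in triplicate. Chou-Talalay combination index computed at EC50.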

[14] = Effective concentration for inhibition of […] in kinase assay along with ADP; parameters: species or system Bacillus subtilis; outline: as §3
[15] = Combined index for the compound to that of ADP in kinase assay against Crh
[16] = Hill slope for the compound was measured for inhibition of histidine containing protein phosphatase assay; outline: as §4
[17] = Hill slope for the compound was measured for inhibition of histidine containing protein kinase assay along with ADP; outline: as §3
[18] = Effective concentration for inhibition of […] in phosphatase assay; parameters: species or system Bacillus subtilis; outline: as §4
[19] = Hill slope for the compound was measured for inhibition of Crh kinase assay along with ADP

| SMILES | inhibition [1] | inhibition [2] | also measured |
| --- | --- | --- | --- |
| CCCCCCCCCCCC[n+]1c(N)n(CCCc2ccccc2)c2ccccc21 | 38% | 96% | – |
| c1c[n+](CCCCCCCCCCCC[n+]2cc[nH]c2)c[nH]1 | – | – | inhibition [3]: < 5% |
| Nc1n(Cc2ccccc2)c2ccccc2[n+]1CCCCCCCCCCCCN1C(=O)c2ccccc2C1=O | 40% | 97% | – |
| CNC(=O)C[n+]1c(N)n(Cc2ccccc2)c2ccccc21 | 7% | 7% | – |
| Nc1n(Cc2ccccc2)c2ccccc2[n+]1CC(=O)[O-] | 2% | 3% | – |
| Nc1n(Cc2ccccc2)c2ccccc2[n+]1CC(=O)Nc1ccccc1 | 13% | 16% | – |
| Nc1ncnc2c1ncn2[C@@H]1O[C@H](COP(=O)(O)OP(=O)(O)O)[C@@H](O)[C@H]1O [ADENOSINE DIPHOSPHATE] | – | – | EC50 (HPr kinase/phosphorylase [4]): 4300 µM; Activity [5]: 0.9; EC50 [6]: 7400 µM; Activity [7]: 1.4 |
| Nc1n(Cc2ccccc2)c2ccccc2[n+]1CCCCCCCCCCCO | 9% | 37% | – |
| CCCCCCCCCCCC[n+]1c(N)n(Cc2ccc(OC)cc2)c2ccccc21 | 34% | 95% | – |
| CCCCCCCCCCCC[n+]1c(N)n(Cc2ccc(Cl)cc2)c2ccccc21 | 17% | 21% | – |
| CCC[n+]1c(N)n(Cc2ccccc2)c2ccccc21 | 13% | 14% | – |
| Nc1n(Cc2ccccc2)c2ccccc2[n+]1CCCCCC(=O)[O-] | 3% | 10% | – |
| CCCCCCCCCCCC[n+]1c(N)n(Cc2ccc(C)cc2)c2ccccc21 | 0% | 23% | – |
| Nc1n(Cc2ccccc2)c2ccccc2[n+]1Cc1ccccc1 | 13% | 33% | – |
| CCCCCCCCCCCC[n+]1c(N)n(Cc2ccccc2)c2ccccc21 | – | – | EC50 (HPr kinase/phosphorylase [4]): 29 µM; inhibition [8]: 18%; Activity [5]: 5.3; inhibition [9]: 90%; EC50 [6]: 32 µM; Activity [7]: 6.4 |
| CN1CCN(CCCCCCCCCCCC[n+]2c(N)n(Cc3ccccc3)c3ccccc32)CC1 | 35% | 93% | – |
| Nc1n(Cc2ccccc2)c2ccccc2[n+]1CCCO | 4% | 6% | – |
| CCCCCCCC[n+]1c(N)n(Cc2ccccc2)c2ccccc21 | 9% | 55% | – |
| CC(C)(C)OC(=O)NCCCCCC[n+]1c(N)n(Cc2ccccc2)c2ccccc21 | 9% | 14% | – |
| Nc1n(Cc2ccccc2)c2ccccc2[n+]1CCCCCCCCCCCCN1CCN(c2ccccc2)CC1 | 41% | 96% | – |
| NCCC[n+]1c(N)n(Cc2ccccc2)c2ccccc21 | 18% | 24% | – |
| Nc1n(Cc2ccccc2)c2ccccc2[n+]1CCCCCCCCCCCCNc1ccccc1 | 46% | 96% | – |
| CCCCCCCCCCCC[n+]1c(N)n(Cc2ccc(Cl)c(Cl)c2)c2ccccc21 | 9% | 51% | – |
| NCCCCCCCCCCC[n+]1c(N)n(Cc2ccccc2)c2ccccc21 | 24% | 62% | – |

| SMILES | inhibition [1] | inhibition [2] | also measured |
| --- | --- | --- | --- |
| Nc1cc2c(n[n+]1CCCCCCCCCCCC[n+]1nc3c(cc1N)-c1ccccc1CC3)CCc1ccccc1-2 | – | – | inhibition [3]: < 5% |
| Nc1n(Cc2ccccc2)c2ccccc2[n+]1CCCCCCCCCCCCNC1CCCCC1 | 11% | 93% | – |
| Nc1n(Cc2ccccc2)c2ccccc2[n+]1CCCc1ccccc1 | 11% | 20% | – |
| Nc1n(Cc2ccccc2)c2ccccc2[n+]1CCCCCCCCCCCCNCc1ccccc1 | 50% | 96% | – |
| CCCCCCCCCCCC[n+]1c(N)n(CCc2ccccc2)c2ccccc21 | 0% | 98% | – |
| Nc1n(Cc2ccccc2)c2ccccc2[n+]1CCCCCNCc1ccccc1 | 12% | 53% | – |
| CCCCC[n+]1c(N)n(Cc2ccccc2)c2ccccc21 | 12% | 32% | – |
| Nc1n(Cc2ccccc2)c2ccccc2[n+]1CCCCC[n+]1c(N)n(Cc2ccccc2)c2ccccc21 | – | – | EC50 (HPr kinase/phosphorylase [4]): 93 µM; Activity [5]: 1.3; EC50 [6]: 210 µM; Activity [7]: 1.3 |
| CC(C)(C)OC(=O)NCCC[n+]1c(N)n(Cc2ccccc2)c2ccccc21 | 18% | 12% | – |
| NC(=O)CCCCC[n+]1c(N)n(Cc2ccccc2)c2ccccc21 | 3% | 11% | – |
| Nc1n(Cc2ccccc2)c2ccccc2[n+]1CCCCCCO | 13% | 5% | – |
| CC(C)(C)OC(=O)NCCCCCCCCCCC[n+]1c(N)n(Cc2ccccc2)c2ccccc21 | 14% | 96% | – |
| Nc1sc2ccccc2[n+]1CCCCCCCCCCCC[n+]1c(N)sc2ccccc21 | – | – | inhibition [3]: < 5% |
| Nc1n(Cc2ccccc2)c2ccccc2[n+]1CCCCCN1CCN(c2ccccc2)CC1 | 13% | 34% | – |
| Nc1n(Cc2ccccc2)c2ccccc2[n+]1CCCCCCCC[n+]1c(N)n(Cc2ccccc2)c2ccccc21 | – | – | EC50 (HPr kinase/phosphorylase [4]): 20 µM; Activity [5]: 1.1; EC50 [6]: 71 µM; Activity [7]: 2.2 |
| NCCCCCC[n+]1c(N)n(Cc2ccccc2)c2ccccc21 | 12% | 33% | – |
| Cn1c(N)[n+](CCCCCCCCCCCC[n+]2c(N)n(C)c3ccccc32)c2ccccc21 | – | – | inhibition [3]: 64% |
| Nc1n(Cc2ccccc2)c2ccccc2[n+]1CCCCCCCCCCCCN1CCOCC1 | 31% | 90% | – |
| Nc1n(Cc2ccccc2)c2ccccc2[n+]1CCCCCCCCN1CCN(c2ccccc2)CC1 | 33% | 86% | – |
| Nc1cccc[n+]1CCCCCCCCCCCC[n+]1ccccc1N | – | – | inhibition [3]: < 5% |
| Nc1c2ccccc2cc[n+]1CCCCCCCCCCCC[n+]1ccc2ccccc2c1N | – | – | inhibition [3]: < 5% |
| Nc1n(Cc2ccccc2)c2ccccc2[n+]1CCCCCCCCCCC(=O)[O-] | 2% | 39% | – |
| Nc1n(Cc2ccccc2)c2ccccc2[n+]1CCCCCCCCCCCC[n+]1c(N)n(Cc2ccccc2)c2ccccc21.Nc1ncnc2c1ncn2[C@@H]1O[C@H](COP(=O)(O)OP(=O)(O)O)[C@@H](O)[C@H]1O | – | – | EC50 (HPr kinase/phosphorylase [4]): 10 µM; EC50 (HPr kinase/phosphorylase [10]): 5.2 µM; Activity [5]: 1.8; EC50 (HPr kinase/phosphorylase [11]): 16 µM; Activity [12]: 1.7; CI [13]: 1; EC50 [14]: 12 µM; CI [15]: 1.1; Activity [16]: 2.1; Activity [17]: 2.2; EC50 [18]: 14 µM; EC50 [6]: 21 µM; Activity [19]: 2.3; Activity [7]: 2.4 |
